The text below walks through data of ChEMBL document CHEMBL4359913, “Identification and characterization of benzo[d]oxazol-2(3H)-one derivatives as the first potent and selective small-molecule inhibitors of chromodomain protein CDYL” (Eur J Med Chem, 2019).

The source made the active and inactive calls. The rule behind the calls is not given here.

Test [1] deals with T1, Chromodomain Y-like protein (Mus musculus) (UniProt Q9WTK2).
T1 sequence (whole entry): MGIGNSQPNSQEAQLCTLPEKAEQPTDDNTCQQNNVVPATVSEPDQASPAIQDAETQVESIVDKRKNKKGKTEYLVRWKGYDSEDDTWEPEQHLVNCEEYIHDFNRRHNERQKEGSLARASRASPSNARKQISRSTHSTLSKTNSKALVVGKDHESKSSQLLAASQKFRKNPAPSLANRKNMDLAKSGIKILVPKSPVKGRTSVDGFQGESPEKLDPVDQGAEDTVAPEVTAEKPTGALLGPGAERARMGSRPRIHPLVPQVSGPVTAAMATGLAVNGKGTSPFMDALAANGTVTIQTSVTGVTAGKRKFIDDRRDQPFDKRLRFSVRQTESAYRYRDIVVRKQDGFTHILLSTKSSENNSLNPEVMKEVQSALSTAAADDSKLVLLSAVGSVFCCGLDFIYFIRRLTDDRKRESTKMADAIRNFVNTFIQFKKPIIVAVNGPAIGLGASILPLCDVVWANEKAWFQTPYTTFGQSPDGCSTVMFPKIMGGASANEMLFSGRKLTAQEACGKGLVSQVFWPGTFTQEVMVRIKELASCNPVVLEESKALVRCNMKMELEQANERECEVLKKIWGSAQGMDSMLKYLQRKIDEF
The test can be described thus: Inhibition of CDYL in C57BL/6 mouse hippocampal neurons as increase in MYT1 mRNA expression at 150 uM incubated for 24 hrs by RT-qPCR analysis. Summed up:
(§1)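 Mouse cortical or hippocampal neurons, dissociated with trypsin and kept in Neurobasal/B27, treated with 150 µM compound for 24 h. mRNA measured by SYBR green RT-qPCR with the 2^-ΔΔCt method, GAPDH as reference, relative to DMSO. Mean ± S.E.M. of triplicate experiments, Student's t-test.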
On the technique in general: In qPCR the cycle at which signal appears reflects the starting amount.

Test [2] concerns the target T2, Chromodomain Y-like protein (Homo sapiens) (UniProt Q9Y232).
T2 sequence (whole entry): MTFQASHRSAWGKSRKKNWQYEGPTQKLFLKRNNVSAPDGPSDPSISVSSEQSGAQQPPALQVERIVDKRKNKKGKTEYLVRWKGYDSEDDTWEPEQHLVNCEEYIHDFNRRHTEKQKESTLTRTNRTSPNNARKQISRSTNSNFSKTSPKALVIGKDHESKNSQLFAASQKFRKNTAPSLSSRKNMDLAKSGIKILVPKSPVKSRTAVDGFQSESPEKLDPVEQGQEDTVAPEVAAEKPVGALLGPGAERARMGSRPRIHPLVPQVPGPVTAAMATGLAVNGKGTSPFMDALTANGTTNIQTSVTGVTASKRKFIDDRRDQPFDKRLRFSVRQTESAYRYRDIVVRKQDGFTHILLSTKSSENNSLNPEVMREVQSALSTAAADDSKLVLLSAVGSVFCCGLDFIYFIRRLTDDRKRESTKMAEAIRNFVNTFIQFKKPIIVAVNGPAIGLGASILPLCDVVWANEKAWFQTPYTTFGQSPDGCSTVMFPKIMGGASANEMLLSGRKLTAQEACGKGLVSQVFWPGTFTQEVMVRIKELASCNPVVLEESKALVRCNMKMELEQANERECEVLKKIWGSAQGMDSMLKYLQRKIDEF
The test can be described thus: Inhibition of CDYL in human SH-SY5Y cells assessed as increase in MYT1 mRNA expression incubated for 24 hrs by RT-qPCR analysis. Format: cell-based. Summed up: (§2)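 SH-SY5Y or HEK-293T cells grown in DMEM with 10% FBS and treated with compound for 24 h. mRNA quantified by SYBR green RT-qPCR after DNase treatment, 2^-ΔΔCt method with GAPDH as reference, relative to DMSO. Mean ± S.E.M. of triplicate experiments, Student's t-test.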

Test [3] deals with T2, Chromodomain Y-like protein (Homo sapiens). The test can be described thus: Inhibition of CDYL in human SH-SY5Y cells assessed as increase in BDNF mRNA expression incubated for 24 hrs by RT-qPCR analysis. Format: cell-based. Summed up:
as §2

Test [4] shares this target. As to the kind of experiment: Inhibition of CDYL in human SH-SY5Y cells assessed as increase in VGF mRNA expression incubated for 24 hrs by RT-qPCR analysis. Format: cell-based. The method in brief:
as §2

Test [5] shares this target. As to the kind of experiment: Inhibition of CDYL in human HEK293T cells assessed as increase in BDNF mRNA expression at 50 to 200 uM incubated for 24 hrs by RT-qPCR analysis. The class given is cell-based. Summed up:
as §2

For test [6] the target is unchanged. As to the kind of experiment: Inhibition of CDYL in human SH-SY5Y cells assessed as decrease in enrichment of CDYL at MYT1 promoter site at 150 uM incubated for 24 hrs by ChIP-qPCR analysis. The class given is cell-based. Summed up:
(§3)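 About 1×10^7 SH-SY5Y cells given 150 µM compound or DMSO for 24 h, fixed in 1% formaldehyde for 10 min. Chromatin immunoprecipitated overnight-style (12 h, 4 °C) with CDYL or H3K27me3 antibody, captured on Protein A/G beads, washed, decrosslinked at 65 °C. Promoter DNA quantified by qPCR, mean ± S.E.M. of triplicate experiments, Student's t-test.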

Test [7] shares this target. As to the kind of experiment: Inhibition of CDYL in human SH-SY5Y cells assessed as decrease in enrichment of CDYL at VGF promoter site at 150 uM incubated for 24 hrs by ChIP-qPCR analysis. The class given is cell-based. Summed up:
as §3

Test [8] concerns SH-SY5Y. The test can be described thus: Effect on CDYL recruitment onto HOXA3 promoter site in human SH-SY5Y cells at 150 uM incubated for 24 hrs by ChIP-qPCR analysis. The class given is functional, cell-based. Summed up:
as §3

For test [9], the target named is T2, Chromodomain Y-like protein (Homo sapiens). As to the kind of experiment: Inhibition of CDYL in human SH-SY5Y cells assessed as decrease in enrichment of H3K27me3 at MYT1 promoter site at 150 uM incubated for 24 hrs by ChIP-qPCR analysis. Format: cell-based. The method in brief:
as §3

The target is the same in test [10]. As to the kind of experiment: Inhibition of CDYL in human SH-SY5Y cells assessed as decrease in enrichment of H3K27me3 at BDNF promoter site at 150 uM incubated for 24 hrs by ChIP-qPCR analysis. The class given is cell-based. The method in brief: as §3
In test [11] the test system is SH-SY5Y. The test can be described thus: Effect on enrichment of H3K27me3 at HOXA3 promoter site in human SH-SY5Y cells at 150 uM incubated for 24 hrs by ChIP-qPCR analysis. The class given is functional, cell-based. The method in brief: as §3
For test [12], the target named is T1, Chromodomain Y-like protein (Mus musculus). The test can be described thus: Inhibition of CDYL in C57BL/6 mouse hippocampal neurons as increase in VGF mRNA expression at 150 uM incubated for 24 hrs by RT-qPCR analysis. Summed up:
as §1

The target is the same in test [13]. As to the kind of experiment: Inhibition of CDYL in C57BL/6 mouse cortical neurons as increase in MYT1 mRNA expression at 150 uM incubated for 24 hrs by RT-qPCR analysis. The method in brief: as §1
Test [14] has the same target. The test can be described thus: Inhibition of CDYL in C57BL/6 mouse cortical neurons as increase in BDNF mRNA expression at 150 uM incubated for 24 hrs by RT-qPCR analysis. Summed up: as §1
Test [15] deals with T2, Chromodomain Y-like protein (Homo sapiens). As to the kind of experiment: Binding affinity to CDYL in human SH-SY5Y cells assessed as reduction in protein degradation incubated for 4 mins at 55 degC for 4 mins by CETSA. The class given is cell-based. The method in brief:
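Lysates of SH-SY5Y cells, freeze-thawed three times, incubated with compound at 0–500 µM at 55 °C for 4 min. Supernatant isolated by centrifugation and CDYL read by immunoblot with densitometry.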

On to `O=C(Cn1c(=O)oc2ccccc21)N1CCC(N2CCCC2)CC1`, for which the outcome in [1], in test [5], in test [12], in [13] and in test [14] was Active. Also, the Activity result in test [2], in test [3] and in test [4] was “Dose-dependent effect” in each case. Moreover, the inhibition result in [6], in [7], in [9] and in test [10] was “Active” in each case. Moreover, the result in the test on SH-SY5Y [8] and in the test with SH-SY5Y [11] was inactive. Further, the inhibition entry in test [15] was “Dose-dependent effect”.
